# Measured values reported in ChEMBL document CHEMBL2311539, “3,6-Diamino-4-(2-halophenyl)-2-benzoylthieno[2,3-b]pyridine-5-carbonitriles are selective inhibitors of Plasmodium falciparum glycogen synthase kinase-3” (J Med Chem, 2013).
# How the values were obtained:
# [1] = Inhibition of pig GSK-3 by radiometric protein kinase assay; design: species or system Sus scrofa
# Outline: (§1)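 Native affinity-purified porcine GSK-3 in the radiometric assay: 40 μM GS-1 peptide, 15 μM γ-33P-ATP, pH 7.5 Tris/MgCl2/EGTA/DTT/heparin/BSA buffer, 30 min at 30 °C, P81 filter binding and scintillation counting. IC50 from dose-response curves with triplicate points; top concentration 10 or 100 μM.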
# [2] = Inhibition of Plasmodium falciparum recombinant GSK-3 by radiometric protein kinase assay
# Outline: (§2)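 His6-tagged recombinant GSK-3 expressed in E. coli (TOP10/pBAD-Thio-TOPO for P. falciparum and T. gondii, arabinose-induced; BL21(DE3)-pRARE2/pET15 for C. parvum, IPTG at 15 °C), Ni-NTA purified. Assayed with 40 μM GS-1 phosphopeptide, 15 μM γ-33P-ATP in pH 7.5 Tris buffer with MgCl2, EGTA, DTT, heparin, BSA; 30 min, 30 °C; P81 paper, phosphoric acid washes, scintillation counting. DMSO controls; dose-response IC50, triplicate points.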
# Plasmodium falciparum [3] = assay: Antiplasmodial activity against Plasmodium falciparum at 15 uM after 72 hrs by luciferase reporter gene assay; assay type: functional
# Outline: (§3)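 NF54:LUC P. falciparum erythrocytic stages (luciferase under hrp2 promoter) at 3% parasitemia, 25% hematocrit; compounds in RPMI-1640 with 1% DMSO, triplicate wells; untreated, DMSO-only and non-luciferase NF54 blank wells. […] Bright-Glo lysis, luminescence read.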
# Plasmodium falciparum [4] = assay: Antiplasmodial activity against Plasmodium falciparum after 72 hrs by luciferase reporter gene assay; assay type: functional, organism-based; conditions: 48 h; outline: as §3
# [5] = Inhibition of Plasmodium knowlesi recombinant His6-tagged GSK-3 expressed in Escherichia coli using GS-1 peptide as substrate after 30 mins by scintillation counting analysis in presence of gamma-33P-ATP
# Outline: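 P. knowlesi GSK3 gene in pBAD-Thio-TOPO, expressed in E. coli TOP10 (ampicillin, 37 °C, 0.02% arabinose for 4 h), Ni-NTA purified. Radiometric assay: 40 μM GS-1 peptide in buffer A pH 7.5 (MgCl2, EGTA, DTT, heparin, BSA) with 15 μM γ-33P-ATP, 30 min at 30 °C. P81 filter binding, scintillation counting. IC50 from triplicate dose-response curves.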
# [6] = Inhibition of Plasmodium falciparum recombinant His6-tagged GSK-3 expressed in Escherichia coli using GS-1 peptide as substrate after 30 mins by scintillation counting analysis in presence of gamma-33P-ATP; outline: as §2
# [7] = Inhibition of Trypanosoma cruzi GSK-3
# [8] = biological target: Glycogen synthase kinase-3 (Sus scrofa, UniProt B2LUN4+I6LNT8); assay: Inhibition of pig GSK-3alpha/beta; outline: as §1
# [9] = Inhibition of Cryptosporidium parvum recombinant His6-tagged GSK-3 expressed in Escherichia coli using GS-1 peptide as substrate after 30 mins by scintillation counting analysis in presence of gamma-33P-ATP; outline: as §2
# [10] = Inhibition of Toxoplasma gondii recombinant His6-tagged GSK-3 expressed in Escherichia coli using GS-1 peptide as substrate after 30 mins by scintillation counting analysis in presence of gamma-33P-ATP; assay type: cell-free; outline: as §2
# [11] = Inhibition of Leishmania donovani GSK-3
# [12] = Inhibition of Trypanosoma brucei GSK-3
# [13] = biological target: Glycogen synthase kinase-3 beta (Homo sapiens, UniProt P49841); assay: Inhibition of human Nt-GST-tagged GSK-3beta
# Sequence of Glycogen synthase kinase-3 beta (P49841 whole entry, canonical isoform): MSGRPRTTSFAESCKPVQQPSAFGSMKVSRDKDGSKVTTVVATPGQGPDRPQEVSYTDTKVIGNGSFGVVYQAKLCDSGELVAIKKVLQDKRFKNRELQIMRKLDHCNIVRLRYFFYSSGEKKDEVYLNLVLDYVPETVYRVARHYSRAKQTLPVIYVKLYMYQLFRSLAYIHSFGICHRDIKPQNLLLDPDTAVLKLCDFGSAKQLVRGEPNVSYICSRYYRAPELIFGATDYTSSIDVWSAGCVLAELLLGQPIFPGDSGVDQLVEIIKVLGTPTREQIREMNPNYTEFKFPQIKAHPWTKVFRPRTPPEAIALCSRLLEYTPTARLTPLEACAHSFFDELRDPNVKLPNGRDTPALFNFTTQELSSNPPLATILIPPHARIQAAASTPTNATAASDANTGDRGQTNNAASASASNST
# Outline: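 Recombinant human GSK-3 isoform assayed radiometrically: 40 μM GS-1 peptide in buffer A pH 7.5 with 15 μM γ-33P-ATP, 30 min at 30 °C. Read-out by P81 filter binding and scintillation. IC50 from triplicate dose-response curves; top inhibitor concentration 10, 25 or 100 μM.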
# [14] = in the assay text read “48 hrs” for “72 hrs”
Structure (SMILES),IC50 [1] [µM],IC50 [2] [µM],also measured
N#Cc1sc2nc(N)c(C#N)c(-c3ccccc3Cl)c2c1N,0.4,0.13,–
N#Cc1c(N)nc2sc(C(=O)c3ccc(Cl)c(Cl)c3)c(N)c2c1-c1ccccc1Cl,> 10,2.7,inhibition at 15 µM (Plasmodium falciparum [3]): 100%; EC50 (Plasmodium falciparum [4]; [14]): 3.7 µM
N#Cc1c(N)nc2sc(C(=O)c3cccc(Cl)c3)c(N)c2c1-c1ccccc1I,> 10,0.91,IC50 [5]: 2.75 µM; IC50 [6]: 0.91 µM; IC50 [7]: > 100 µM; IC50 [8]: > 100 µM; IC50 [9]: > 100 µM; inhibition at 15 µM (Plasmodium falciparum [3]): 65.4%; IC50 [10]: > 100 µM; IC50 [11]: 70 µM; IC50 [12]: > 100 µM
COc1ccccc1-c1c(C#N)c(N)nc2sc(C#N)c(N)c12,> 10,> 10,–
N#Cc1sc2nc(N)c(C#N)c(-c3ccccc3Br)c2c1N,1.3,0.8,–
COc1ccccc1-c1c(C#N)c(N)nc2sc(C(=O)c3ccc(Cl)cc3)c(N)c12,> 10,> 10,–
N#Cc1c(N)nc2sc(C(=O)c3cccc(Br)c3)c(N)c2c1-c1ccccc1Cl,> 10,0.91,inhibition at 15 µM (Plasmodium falciparum [3]): 100%; EC50 (Plasmodium falciparum [4]; in the assay text read “after 48 hrs” for “after 72 hrs”): 7.5 µM
N#Cc1c(N)nc2sc(C(=O)Nc3ccc(Cl)cc3)c(N)c2c1-c1ccccc1Cl,> 10,> 10,–
N#Cc1c(N)nc2sc(C(=O)c3cccc(C(F)(F)F)c3)c(N)c2c1-c1ccccc1Cl,> 10,2.2,inhibition at 15 µM (Plasmodium falciparum [3]): 100%; EC50 (Plasmodium falciparum [4]; [14]): 5.6 µM
N#Cc1c(N)nc2sc(C(=O)c3ccc(Cl)cc3)c(N)c2c1-c1ccccc1Br,> 100,> 100,–
N#Cc1c(N)nc2sc(C(=O)c3ccc(Cl)c(Cl)c3)c(N)c2c1-c1ccccc1Br,> 10,3.8,–
N#Cc1c(N)nc2sc(C(=O)c3ccc(Cl)c(Cl)c3)c(N)c2c1-c1ccccc1I,> 100,70,–
N#Cc1c(N)nc2sc(C(=O)c3ccccc3Cl)c(N)c2c1-c1ccccc1I,> 10,> 10,–
COc1ccccc1-c1c(C#N)c(N)nc2sc(C(=O)c3ccccc3)c(N)c12,> 100,6,IC50 [5]: 95 µM; IC50 [6]: 6 µM; IC50 [13]: > 100 µM; IC50 [7]: > 100 µM; IC50 [8]: > 100 µM; IC50 [9]: > 100 µM; IC50 [10]: > 100 µM; IC50 [11]: 80 µM; IC50 [12]: > 100 µM
CCOc1ccccc1-c1c(C#N)c(N)nc2sc(C(=O)c3ccc(Cl)cc3)c(N)c12,> 10,> 10,–
N#Cc1c(N)nc2sc(C(=O)c3ccccc3)c(N)c2c1-c1ccccc1Br,> 10,1.1,–
N#Cc1c(N)nc2sc(C(=O)Nc3ccc(Cl)cc3)c(N)c2c1-c1ccccc1Br,> 10,> 10,–
COc1ccc(C(=O)c2sc3nc(N)c(C#N)c(-c4ccccc4OC)c3c2N)cc1,> 10,> 10,–
N#Cc1c(N)nc2sc(C(=O)c3cccc(Cl)c3)c(N)c2c1-c1cccs1,> 10,> 10,–
N#Cc1sc2nc(N)c(C#N)c(-c3cccs3)c2c1N,2.3,0.18,–
N#Cc1c(N)nc2sc(C(=O)c3ccccc3)c(N)c2c1-c1ccccc1I,> 10,2.4,–
N#Cc1sc2nc(N)c(C#N)c(-c3c[nH]c4ccccc34)c2c1N,3.5,1.6,–

Structure (SMILES),IC50 [1] [µM],IC50 [2] [µM],also measured
COc1ccccc1-c1c(C#N)c(N)nc2sc(C(=O)c3ccc(C#N)cc3)c(N)c12,> 10,> 10,–
N#Cc1c(N)nc2sc(C(=O)c3cccc(Cl)c3)c(N)c2c1-c1ccccc1Br,> 10,0.61,IC50 [5]: 1.45 µM; IC50 [6]: 0.61 µM; IC50 [7]: > 100 µM; IC50 [8]: > 100 µM; IC50 [9]: > 100 µM; inhibition at 15 µM (Plasmodium falciparum [3]): 77.1%; IC50 [10]: > 100 µM; IC50 [11]: 44 µM; IC50 [12]: > 100 µM
Cc1ccccc1-c1c(C#N)c(N)nc2sc(C#N)c(N)c12,2,0.51,–
N#Cc1c(N)nc2sc(C(=O)c3ccc(C(F)(F)F)cc3)c(N)c2c1-c1ccccc1I,> 10,> 10,–
CCOc1ccccc1-c1c(C#N)c(N)nc2sc(C#N)c(N)c12,> 10,> 10,–
Nc1c(C(=O)c2ccccc2)sc2nc3c(c(-c4ccccc4I)c12)CCCC3,> 10,> 10,–
Nc1c(C(=O)c2ccc(Cl)cc2)sc2nc3c(c(-c4ccccc4I)c12)CCCC3,> 10,> 10,–
N#Cc1sc2nc(N)c(C#N)c(-c3ccccc3I)c2c1N,> 10,> 10,–
N#Cc1c(N)nc2sc(C(=O)c3ccc(Cl)cc3)c(N)c2c1-c1ccccc1I,–,–,IC50 [5]: 15.5 µM; IC50 [6]: 1.61 µM; IC50 [13]: > 100 µM; IC50 [7]: > 100 µM; IC50 [8]: > 100 µM; IC50 [9]: > 100 µM; IC50 [10]: > 100 µM; IC50 [11]: 80 µM; IC50 [12]: > 100 µM
N#Cc1c(N)nc2sc(C(=O)c3ccc(Cl)cc3)c(N)c2c1-c1ccccc1,> 100,> 100,–
COc1ccc(C(=O)c2sc3nc(N)c(C#N)c(-c4ccccc4I)c3c2N)cc1,> 10,1.7,–
COc1ccccc1-c1c(C#N)c(N)nc2sc(C(=O)c3ccccc3Cl)c(N)c12,> 10,> 10,–
N#Cc1cccc(C(=O)c2sc3nc(N)c(C#N)c(-c4ccccc4Cl)c3c2N)c1,> 10,0.5,IC50 [5]: 6.5 µM; IC50 [6]: 0.5 µM; IC50 [7]: > 100 µM; IC50 [8]: > 100 µM; IC50 [9]: > 100 µM; inhibition at 15 µM (Plasmodium falciparum [3]): 30.3%; IC50 [10]: > 100 µM; IC50 [11]: 100 µM; IC50 [12]: > 100 µM
N#Cc1c(N)nc2sc(C(=O)Nc3ccc(Cl)cc3)c(N)c2c1-c1ccccc1I,> 10,> 10,–
COc1ccccc1-c1c(C#N)c(N)nc2sc(C(=O)c3cccc(Cl)c3)c(N)c12,> 10,8.5,–
COc1cccc(C(=O)c2sc3nc(N)c(C#N)c(-c4ccccc4Cl)c3c2N)c1,> 10,1.7,inhibition at 15 µM (Plasmodium falciparum [3]): 63.5%
COc1ccccc1-c1c(C#N)c(N)nc2sc(C(=O)c3ccc(C)cc3)c(N)c12,> 10,> 10,–
N#Cc1c(N)nc2sc(C(=O)c3cccc(Cl)c3)c(N)c2c1-c1ccccc1F,> 100,10,–
COc1ccccc1-c1c(C#N)c(N)nc2sc(C(=O)c3ccc(C(F)(F)F)cc3)c(N)c12,> 10,> 10,–
Cc1ccc(C(=O)c2sc3nc(N)c(C#N)c(-c4ccccc4I)c3c2N)cc1,> 10,3.2,–
N#Cc1c(N)nc2sc(C(=O)c3cccc(F)c3)c(N)c2c1-c1ccccc1Cl,> 100,> 100,–
